Published values pooled from the literature.
Each line is one published result; the experiments were not run side by side.
Target: Homeodomain-interacting protein kinase 3 (HIPK3, Homo sapiens, UniProt Q9H422)
Read-out: enzyme activity
Action: inhibitor

Cc1sc(C(=O)NC2COC2)cc1-n1cc(NC(=O)Nc2c(F)cccc2Cl)cn1
remaining activity (10 µM): 88.5%

COc1cc(Cl)c(C(=O)N[C@@H](CN[C@H]2CC[C@@H](N)CC2)Cc2ccc(C#N)cc2)cc1-c1ccc(CN[C@H](C)c2ccc(C)cc2)o1
remaining activity (1 µM): 96%

CCN(CC)c1ccc(C2=NNC(=O)CC2C)cc1[N+](=O)[O-] (stereo not shown)
remaining activity (10 µM): 40%

O=C(O)c1ccc2c(c1)nc(Nc1ccc(F)c(Cl)c1)c1ccncc12
remaining activity (radiometric; 1 µM): 5%

COc1cc(Nc2cnc(C#N)c(O[C@H](C)CN(C)C)n2)ncc1-c1cnn(C)c1
remaining activity (radiometric; 1 µM): 96%

CC(C)(C)c1nc(-c2cccc(NS(=O)(=O)c3c(F)cccc3F)c2F)c(-c2ccnc(N)n2)s1
remaining activity (radiometric; 1 µM): 99%

O=C(O)c1ccc2c(c1)nc(NCCc1cccc(Cl)c1)c1ncncc12
remaining activity (radiometric; 1 µM): 38%

Oc1cccc(-c2nc(N3CCOCC3)c3oc4ncccc4c3n2)c1
remaining activity (10 µM): 82%

CC(C)(O)[C@H]1CC[C@H](Nc2ccc3ncc(-c4cccc(C(F)(F)F)c4)n3n2)CC1
remaining activity (1 µM): 78.4%

FC(F)c1nc2ccccc2n1-c1nc(N2CCOCC2)nc(N2CCOCC2)n1
remaining activity (10 µM): 98%

Cc1cnc(NC2CCOCC2)nc1-n1cnc(C(=O)NC(CN)c2cc(F)cc(Cl)c2)c1 (stereo not shown)
remaining activity (radiometric; 1 µM): 94%

O=C(O)c1ccc2c(c1)nc(Nc1ccc3ccccc3c1)c1ccncc12
remaining activity (radiometric; 1 µM): 7%

CCCOc1ccc(OC)c(F)c1C(=O)c1ccc(C(=O)N[C@@H]2CNC[C@H]2NC(=O)c2ccc3[nH]ncc3c2)cc1
remaining activity (10 µM): 97%

O=C(O)c1ccc2c(c1)nc(NCCc1ccccc1)c1ccncc12
remaining activity (radiometric; 1 µM): 8%

O=C(Nc1cnn(-c2csc(C(=O)NC3COC3)c2)c1)Nc1ccccc1Cl
remaining activity (5 µM): 97.6%

O=C(O)c1ccc2c(c1)nc(NCc1ccccc1)c1ncncc12
remaining activity (radiometric; 1 µM): 52%

Cc1ccc(C(=O)Nc2ccc(CN3CCN(C)CC3)c(C(F)(F)F)c2)cc1C#Cc1cnc2cccnn12
remaining activity (23.5 nM): 93%

O=C(O)c1ccc2c(c1)nc(Nc1ccc(F)c(Cl)c1)c1ncncc12
remaining activity (radiometric; 1 µM): 12%

CC(C)(C)c1nc2c(s1)c1nc(N)ncc1c1ccc(NS(=O)(=O)c3c(F)cccc3F)c(F)c12
remaining activity (radiometric; 1 µM): 96%
